Tests used:
[1] = biological target: T1, Protein deacetylase HDAC6 (Homo sapiens, UniProt Q9UBN7); assay: Inhibition of HDAC6 (unknown origin) using Ac-LeuGlyLy-s(Ac)-AMC as substrate preincubated for 10 mins followed by substrate addition and further incubated for 2 hrs by fluorescence microtiter plate reader assay
T1 sequence (Q9UBN7 whole entry): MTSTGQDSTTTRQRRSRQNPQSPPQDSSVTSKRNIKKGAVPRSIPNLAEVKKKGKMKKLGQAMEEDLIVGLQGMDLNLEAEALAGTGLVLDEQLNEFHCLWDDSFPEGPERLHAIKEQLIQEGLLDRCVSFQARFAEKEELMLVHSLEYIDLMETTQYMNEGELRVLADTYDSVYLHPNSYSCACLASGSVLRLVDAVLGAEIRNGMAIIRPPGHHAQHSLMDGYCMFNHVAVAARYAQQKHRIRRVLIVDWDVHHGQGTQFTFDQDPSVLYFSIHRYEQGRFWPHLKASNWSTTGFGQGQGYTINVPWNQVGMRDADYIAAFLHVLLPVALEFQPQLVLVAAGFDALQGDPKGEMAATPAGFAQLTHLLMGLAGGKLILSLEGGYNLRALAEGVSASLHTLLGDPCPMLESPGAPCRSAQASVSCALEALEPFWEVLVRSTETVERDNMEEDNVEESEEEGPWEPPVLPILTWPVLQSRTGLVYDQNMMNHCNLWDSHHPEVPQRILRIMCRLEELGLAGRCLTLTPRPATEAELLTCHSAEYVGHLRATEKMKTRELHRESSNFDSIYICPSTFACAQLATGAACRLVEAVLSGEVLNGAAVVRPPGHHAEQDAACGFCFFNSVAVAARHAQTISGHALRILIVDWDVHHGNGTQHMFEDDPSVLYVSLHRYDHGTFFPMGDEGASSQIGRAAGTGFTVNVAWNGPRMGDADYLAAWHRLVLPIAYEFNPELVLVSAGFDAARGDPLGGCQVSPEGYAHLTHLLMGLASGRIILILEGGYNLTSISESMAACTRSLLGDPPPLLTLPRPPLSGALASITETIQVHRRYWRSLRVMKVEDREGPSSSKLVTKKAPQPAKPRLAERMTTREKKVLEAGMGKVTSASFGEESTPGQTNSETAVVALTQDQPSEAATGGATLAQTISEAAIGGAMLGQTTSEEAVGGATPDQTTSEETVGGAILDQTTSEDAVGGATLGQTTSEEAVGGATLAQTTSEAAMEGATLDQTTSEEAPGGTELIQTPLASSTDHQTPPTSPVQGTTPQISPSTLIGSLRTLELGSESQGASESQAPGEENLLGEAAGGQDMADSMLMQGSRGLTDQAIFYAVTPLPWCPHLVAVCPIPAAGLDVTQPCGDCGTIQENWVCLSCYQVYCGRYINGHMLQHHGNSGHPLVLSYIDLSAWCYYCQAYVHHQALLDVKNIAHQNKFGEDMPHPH

Histone deacetylase 1 [2] = biological target: T2, Histone deacetylase 1 (Homo sapiens, UniProt Q13547); assay: Inhibition of HDAC1 (unknown origin) using Ac-LeuGlyLys(Ac)-AMC as substrate preincubated for 10 mins followed by substrate addition and further incubated for incubated for 1 hrs by fluorescence microtiter plate reader assay
T2 sequence (Q13547 whole entry): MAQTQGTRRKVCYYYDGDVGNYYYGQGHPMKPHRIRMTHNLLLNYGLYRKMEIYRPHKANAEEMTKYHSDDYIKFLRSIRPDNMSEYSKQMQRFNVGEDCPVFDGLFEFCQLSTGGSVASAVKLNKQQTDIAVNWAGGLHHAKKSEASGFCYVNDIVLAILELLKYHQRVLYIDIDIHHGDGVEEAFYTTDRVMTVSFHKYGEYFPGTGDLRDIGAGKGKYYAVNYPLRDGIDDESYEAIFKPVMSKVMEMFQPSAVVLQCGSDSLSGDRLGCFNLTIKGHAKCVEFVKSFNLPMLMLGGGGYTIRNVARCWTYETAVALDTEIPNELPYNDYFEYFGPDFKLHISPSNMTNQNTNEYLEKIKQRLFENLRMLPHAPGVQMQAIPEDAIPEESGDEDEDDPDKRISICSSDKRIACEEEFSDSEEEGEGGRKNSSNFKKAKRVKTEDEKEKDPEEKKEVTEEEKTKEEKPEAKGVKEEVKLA

Histone deacetylase 2 [3] = biological target: T3, Histone deacetylase 2 (Homo sapiens, UniProt Q92769)
T3 sequence (Q92769 whole entry): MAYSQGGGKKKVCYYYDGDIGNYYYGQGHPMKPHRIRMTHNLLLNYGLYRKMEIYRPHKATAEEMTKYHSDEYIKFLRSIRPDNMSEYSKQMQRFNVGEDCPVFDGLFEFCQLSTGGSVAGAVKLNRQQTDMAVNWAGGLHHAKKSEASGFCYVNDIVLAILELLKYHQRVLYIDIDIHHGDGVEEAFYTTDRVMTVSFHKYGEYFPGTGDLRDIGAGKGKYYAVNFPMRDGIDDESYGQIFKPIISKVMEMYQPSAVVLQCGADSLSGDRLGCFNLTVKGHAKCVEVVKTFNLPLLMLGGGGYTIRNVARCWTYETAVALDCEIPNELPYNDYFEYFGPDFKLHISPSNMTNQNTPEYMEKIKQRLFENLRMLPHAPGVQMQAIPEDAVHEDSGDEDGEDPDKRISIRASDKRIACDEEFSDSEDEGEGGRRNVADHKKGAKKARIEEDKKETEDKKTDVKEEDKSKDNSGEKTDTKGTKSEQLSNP

Histone deacetylase 8 [4] = biological target: T4, Histone deacetylase 8 (Homo sapiens, UniProt Q9BY41); assay: Inhibition of HDAC8 (unknown origin) using Ac-LeuGlyLys(tfa)-AMC as substrate preincubated for 10 mins followed by substrate addition and further incubated for incubated for 1 hrs by fluorescence microtiter plate reader assay
T4 sequence (Q9BY41 whole entry): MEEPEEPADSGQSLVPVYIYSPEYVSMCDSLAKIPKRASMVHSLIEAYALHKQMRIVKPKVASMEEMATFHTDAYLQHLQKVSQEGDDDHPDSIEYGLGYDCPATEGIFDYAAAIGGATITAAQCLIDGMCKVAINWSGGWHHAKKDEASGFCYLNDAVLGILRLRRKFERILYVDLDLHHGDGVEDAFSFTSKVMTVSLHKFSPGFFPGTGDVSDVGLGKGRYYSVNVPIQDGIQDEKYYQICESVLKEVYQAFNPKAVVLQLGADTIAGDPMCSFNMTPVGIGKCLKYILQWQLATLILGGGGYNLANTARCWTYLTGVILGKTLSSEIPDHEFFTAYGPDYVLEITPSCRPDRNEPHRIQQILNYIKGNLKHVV

HL-60 [5] = assay: Induction of apoptosis in human HL-60 cells assessed as viable cells at 3 uM after 48 hrs by Annexin V-FITC/propidium iodide staining based flow cytometric analysis (reference value: 93.4%); format: functional; settings: read-out: Activity
In short: (§1)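 HL-60 cells (1 × 10^6/well) exposed 48 h to compound dilutions, collected, PBS-washed, resuspended in Annexin V-FITC binding buffer, stained with propidium iodide and Annexin V-FITC for 15 min, then analysed by flow cytometry.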

HL-60 [6] = assay: Induction of apoptosis in human HL-60 cells assessed as late apoptotic cells at 3 uM after 48 hrs by Annexin V-FITC/propidium iodide staining based flow cytometric analysis (reference value: 1.45%); format: functional; in short: as §1
Jurkat = assay: Antiproliferative activity against human Jurkat cells assessed as inhibition of cell proliferation after 48 hrs by MTT assay; format: functional, cell-based
In short: (§2)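 Leukemia/myeloma lines grown in RPMI1640 with 10% FBS at 37 °C, 5% CO2; seeded at 3500–4000 cells/well, cultured overnight, then exposed to serial dilutions for 48 h.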

HEL = assay: Antiproliferative activity against human HEL cells assessed as inhibition of cell proliferation after 48 hrs by MTT assay; format: functional, cell-based; in short: as §2
KG-1 = assay: Antiproliferative activity against human KG-1 cells assessed as inhibition of cell proliferation after 48 hrs by MTT assay; format: functional, cell-based; settings: KG-1, 48 h; in short: as §2
NCI-H929 = assay: Antiproliferative activity against human NCI-H929 cells assessed as inhibition of cell proliferation after 48 hrs by MTT assay; format: functional, cell-based; settings: NCI-H929, 48 h; in short: as §2
HL-60 [7] = assay: Antiproliferative activity against human HL-60 cells assessed as inhibition of cell proliferation after 48 hrs by MTT assay; format: functional, cell-based; settings: HL-60, 48 h; in short: as §2
[8] = Cytotoxicity against human GEC1 cells assessed as decrease in cell viability after 48 hrs by MTT assay; format: cell-based; settings: GEC1, 48 h
In short: (§3)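 Normal cells: HUVECs in RPMI1640 with 10% FBS plus 0.1% heparin, GEC-1 in RPMI1640 with 10% FBS. Seeded 8 h, then treated with serial dilutions for 48 h; 0.5% MTT for 4 h, supernatant removed, DMSO added, absorbance read at 570 nm.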

HL-60 [9] = assay: Induction of apoptosis in human HL-60 cells assessed as early apoptotic cells at 3 uM after 48 hrs by Annexin V-FITC/propidium iodide staining based flow cytometric analysis (reference value: […]%); format: functional
HUVEC = assay: Cytotoxicity against human HUVEC cells assessed as decrease in cell viability after 48 hrs by MTT assay; format: cell-based; in short: as §3
Histone deacetylase 1 [10] = biological target: T2, Histone deacetylase 1; assay: Inhibition of HDAC1 (unknown origin)
Histone deacetylase 2 [11] = biological target: T3, Histone deacetylase 2; assay: Inhibition of HDAC2 (unknown origin)
Histone deacetylase 3 = Histone deacetylase 3 (Homo sapiens, UniProt O15379); assay: Inhibition of HDAC3 (unknown origin)
Chain of Histone deacetylase 3 (O15379 whole entry): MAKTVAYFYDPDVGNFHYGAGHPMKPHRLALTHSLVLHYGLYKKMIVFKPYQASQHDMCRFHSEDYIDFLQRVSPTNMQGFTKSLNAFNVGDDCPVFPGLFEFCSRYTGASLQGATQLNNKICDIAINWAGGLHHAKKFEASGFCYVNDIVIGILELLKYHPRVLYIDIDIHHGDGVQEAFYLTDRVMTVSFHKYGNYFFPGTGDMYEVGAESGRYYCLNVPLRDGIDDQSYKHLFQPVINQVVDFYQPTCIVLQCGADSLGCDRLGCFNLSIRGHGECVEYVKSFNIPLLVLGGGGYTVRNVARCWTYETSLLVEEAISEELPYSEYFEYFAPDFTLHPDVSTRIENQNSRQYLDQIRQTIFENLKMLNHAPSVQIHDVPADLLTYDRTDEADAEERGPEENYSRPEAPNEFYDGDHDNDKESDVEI

Histone deacetylase 8 [12] = biological target: T4, Histone deacetylase 8; assay: Inhibition of HDAC8 (unknown origin)
Homo sapiens [13] = species on record: Homo sapiens; assay: Selectivity ratio of IC50 for HDAC1 (unknown origin) to IC50 for HDAC6 (unknown origin)
Homo sapiens [14] = species on record: Homo sapiens; assay: Selectivity ratio of IC50 for HDAC2 (unknown origin) to IC50 for HDAC6 (unknown origin)
Homo sapiens [15] = species on record: Homo sapiens; assay: Selectivity ratio of IC50 for HDAC8 (unknown origin) to IC50 for HDAC6 (unknown origin)

IC50 [1] [µM] | SMILES | other results
0.0569 | CCCN1C(=O)N(Cc2ccc(C(=O)NO)cc2)C(=O)C1Cc1ccccc1 (racemic) | 
0.0378 | Cc1ccc(CN2C(=O)N(Cc3ccc(C(=O)NO)cc3)C(=O)C2Cc2ccccc2)cc1 (racemic) | 
0.0048 | O=C(NO)c1ccc(CN2C(=O)C(Cc3ccccc3)N(Cc3ccccn3)C2=O)cc1 (racemic) | IC50 (Histone deacetylase 1 [2]): 3.42 µM; IC50 (Histone deacetylase 2 [3]): 5.08 µM; IC50 (Histone deacetylase 8 [4]): 7.83 µM
0.0746 | O=C(NO)c1ccc(CN2C(=O)NC(Cc3ccc4ccccc4c3)(c3ccccc3)C2=O)cc1 (racemic) | 
0.0919 | O=C(NO)c1ccc(CN2C(=O)NC(Cc3cccc4ccccc34)(c3ccccc3)C2=O)cc1 (racemic) | 
0.0131 | O=C(NO)c1ccc(CN2C(=O)CN(Cc3ccc4ccccc4c3)C2=O)cc1 | 
0.0125 | O=C(NO)c1ccc(CN2C(=O)CN(Cc3ccccc3)C2=O)cc1 | 
0.115 | CC(C)(C)c1ccc(CC2(c3ccccc3)NC(=O)N(Cc3ccc(C(=O)NO)cc3)C2=O)cc1 (racemic) | 
 | CN1CCc2c(c3ccccc3n2Cc2ccc(C(=O)NO)cc2)C1 [TUBASTATIN A] | viability at 3 µM (HL-60 [5]): 87.6%; Activity (HL-60 [6]): 6.24%; IC50 (Jurkat): 14.6 µM; IC50 (HEL): 8.09 µM; IC50 (KG-1): 8.82 µM; IC50 (NCI-H929): 15.4 µM; IC50 (HL-60 [7]): 4.09 µM; IC50 [8]: 48.6 µM; Activity (HL-60 [9]): 6.12%; IC50 (HUVEC): 69.2 µM
0.0083 | O=C(NO)c1ccc(CN2C(=O)CN(Cc3ccc(Cl)cc3)C2=O)cc1 | IC50 (Histone deacetylase 1 [2]): 0.863 µM; IC50 (Histone deacetylase 2 [3]): 1.08 µM; IC50 (Histone deacetylase 8 [4]): 0.994 µM
0.0202 | O=C(NO)c1ccc(CN2C(=O)C(Cc3ccccc3)N(CCc3ccccc3)C2=O)cc1 (racemic) | 
0.119 | CN1CC(=O)N(Cc2ccc(C(=O)NO)cc2)C1=O | 
0.129 | CC(C)CC1C(=O)N(Cc2ccc(C(=O)NO)cc2)C(=O)N1Cc1ccccc1 (racemic) | 
0.0139 | O=C(NO)c1ccc(CN2C(=O)C(Cc3ccccc3)N(Cc3ccncc3)C2=O)cc1 (racemic) | 
0.0213 | O=C(NO)c1ccc(CN2C(=O)C(Cc3ccccc3)N(Cc3ccccc3)C2=O)cc1 (racemic) | 
 | CC(C)(C)OC(=O)Nc1ccc(-c2cc(NC(=O)CCCCCCC(=O)NO)no2)cc1 | IC50 (Histone deacetylase 1 [10]): 0.271 µM; IC50 (Histone deacetylase 2 [11]): 0.252 µM; IC50 (Histone deacetylase 3): 0.00042 µM; IC50 (Histone deacetylase 8 [12]): 6.85 µM
0.0719 | O=C(NO)c1ccc(CN2C(=O)NC(Cc3ccccc3)(c3ccccc3)C2=O)cc1 (racemic) | 
0.102 | COc1ccc(CN2C(=O)N(Cc3ccc(C(=O)NO)cc3)C(=O)C2Cc2ccccc2)cc1 (racemic) | 

IC50 [1] [µM] | SMILES | other results
0.054 | O=C(NO)c1ccc(CN2C(=O)NC(Cc3ccc(Cl)cc3)(c3ccccc3)C2=O)cc1 (racemic) | 
0.139 | CC(C)(C)c1ccc(CN2C(=O)N(Cc3ccc(C(=O)NO)cc3)C(=O)C2Cc2ccccc2)cc1 (racemic) | 
0.0176 | Cc1ccc(CN2CC(=O)N(Cc3ccc(C(=O)NO)cc3)C2=O)cc1 | 
0.0251 | O=C(NO)c1ccc(CN2C(=O)C(Cc3ccccc3)N(Cc3ccc4ccccc4c3)C2=O)cc1 (racemic) | 
0.006 | O=C(NO)c1ccc(CN2C(=O)C(Cc3ccccc3)N(Cc3ccc(Cl)cc3)C2=O)cc1 (racemic) | IC50 (Histone deacetylase 1 [2]): 8.18 µM; Ratio IC50 (Homo sapiens [13]): 1360; Ratio IC50 (Homo sapiens [14]): 1380; IC50 (Histone deacetylase 2 [3]): 8.26 µM; IC50 (Histone deacetylase 8 [4]): 3.99 µM; Ratio IC50 (Homo sapiens [15]): 664
0.0288 | O=C(NO)c1ccc(CN2C(=O)C(Cc3ccccc3)N(Cc3cccc4ccccc34)C2=O)cc1 (racemic) | 
0.107 | CN1C(=O)N(Cc2ccc(C(=O)NO)cc2)C(=O)C1Cc1ccccc1 (racemic) | 
0.0534 | CCCN1CC(=O)N(Cc2ccc(C(=O)NO)cc2)C1=O | 
0.174 | CCCN1C(=O)N(Cc2ccc(C(=O)NO)cc2)C(=O)C1CC(C)C (racemic) | 
0.0217 | O=C(NO)c1ccc(CN2C(=O)CN(CCc3ccccc3)C2=O)cc1 | 
0.251 | CC(C)CC1C(=O)N(Cc2ccc(C(=O)NO)cc2)C(=O)N1C (racemic) | 
0.0407 | CC(C)(C)c1ccc(CN2CC(=O)N(Cc3ccc(C(=O)NO)cc3)C2=O)cc1 | 
0.0824 | Cc1ccc(CC2(c3ccccc3)NC(=O)N(Cc3ccc(C(=O)NO)cc3)C2=O)cc1 (racemic) | 
0.0749 | CC1(c2ccccc2)NC(=O)N(Cc2ccc(C(=O)NO)cc2)C1=O (racemic) | 
0.0724 | COc1ccc(CC2(c3ccccc3)NC(=O)N(Cc3ccc(C(=O)NO)cc3)C2=O)cc1 (racemic) | 
0.0282 | COc1ccc(CN2CC(=O)N(Cc3ccc(C(=O)NO)cc3)C2=O)cc1 | 
0.0509 | CCCC1(c2ccccc2)NC(=O)N(Cc2ccc(C(=O)NO)cc2)C1=O (racemic) | 
0.0247 | O=C(NO)c1ccc(CN2C(=O)NC(CCc3ccccc3)(c3ccccc3)C2=O)cc1 (racemic) | 

From ChEMBL document CHEMBL4842326, “Design, synthesis and biological evaluation of 3, 4-disubstituted-imidazolidine-2, 5-dione derivatives as HDAC6 selective inhibitors” (Eur J Med Chem, 2021)
